KCNK3 block = human KCNK3 channel inhibition, primary screen; B-score at 10 µM; actives 0.84% (n = 340,000); CHO-KCNK3 thallium flux, FluxOR fluorescence; stronger effect = lower value;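 active = B-score under library mean minus 4 SD, starting fluorescence ratio at most library mean plus 5 SD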;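 also: more negative B-score means stronger inhibition of thallium flux through KCNK3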
KCNQ1 act = potentiates or activates the human KCNQ1 potassium channel; CHO-K1 KCNQ1, thallium flux FluxOR fluorescence; stronger effect = higher value; B-score at 10 µM; actives 0.35% (n = 310,000);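 active = fluorescence ratio B-score, a plate-corrected score, at least three library SD, with initial intensity B-score within 5 SD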
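Material: CHO-K1 cells stably expressing KCNQ1. Medium: assay buffer for compound exposure, DMSO matched across wells. Reagent: K+/Tl+ depolarizing stimulus. Compound dosing: single-concentration screen. Times: 37 °C overnight plating, 90-min dark dye load, 20-min compound pretreatment. Technique: FluxOR Tl+ flux fluorescence.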
KCNQ1 block = blocks the human KCNQ1 potassium channel; P51787; CHO-K1 KCNQ1, FluxOR thallium flux fluorescence; stronger effect = higher value; B-score at 10 µM; actives 1.3% (n = 310,000); AID 2642;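 active = compounds whose thallium flux B-score, printed positive for inhibition, exceeds three library SD while starting fluorescence stays within three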;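 also: channel opened by potassium depolarization with thallium stimulus after 20 min compound exposure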
KCNK9 inh = inhibitors of human KCNK9 two-pore domain potassium channel. Q9NPC2. HEK293 KCNK9, FluxOR thallium flux fluorescence; stronger effect = lower value. B-score at 10 µM. actives 1.2% (n = 310,000). AID 488922;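 active = ratio B-score over 3 SD below the library mean, with starting fluorescence within 5 SD of its mean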;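 also: negative B-score means less thallium flux so channel inhibition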
hERG rescue = shields human hERG channel from block by proarrhythmic agents; CHO-hERG, FluxOR thallium flux, dofetilide IC70 present; activation (rescue from dofetilide block), less the hit threshold, % at 10 µM; actives 0.51% (n = 310,000); AID 1511;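 active = activation above the mean of controls blocked by dofetilide plus 5 SD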;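 also: thallium influx through hERG after potassium depolarization seen as dye fluorescence rise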
Target sequence (Q12809 whole entry, looked up): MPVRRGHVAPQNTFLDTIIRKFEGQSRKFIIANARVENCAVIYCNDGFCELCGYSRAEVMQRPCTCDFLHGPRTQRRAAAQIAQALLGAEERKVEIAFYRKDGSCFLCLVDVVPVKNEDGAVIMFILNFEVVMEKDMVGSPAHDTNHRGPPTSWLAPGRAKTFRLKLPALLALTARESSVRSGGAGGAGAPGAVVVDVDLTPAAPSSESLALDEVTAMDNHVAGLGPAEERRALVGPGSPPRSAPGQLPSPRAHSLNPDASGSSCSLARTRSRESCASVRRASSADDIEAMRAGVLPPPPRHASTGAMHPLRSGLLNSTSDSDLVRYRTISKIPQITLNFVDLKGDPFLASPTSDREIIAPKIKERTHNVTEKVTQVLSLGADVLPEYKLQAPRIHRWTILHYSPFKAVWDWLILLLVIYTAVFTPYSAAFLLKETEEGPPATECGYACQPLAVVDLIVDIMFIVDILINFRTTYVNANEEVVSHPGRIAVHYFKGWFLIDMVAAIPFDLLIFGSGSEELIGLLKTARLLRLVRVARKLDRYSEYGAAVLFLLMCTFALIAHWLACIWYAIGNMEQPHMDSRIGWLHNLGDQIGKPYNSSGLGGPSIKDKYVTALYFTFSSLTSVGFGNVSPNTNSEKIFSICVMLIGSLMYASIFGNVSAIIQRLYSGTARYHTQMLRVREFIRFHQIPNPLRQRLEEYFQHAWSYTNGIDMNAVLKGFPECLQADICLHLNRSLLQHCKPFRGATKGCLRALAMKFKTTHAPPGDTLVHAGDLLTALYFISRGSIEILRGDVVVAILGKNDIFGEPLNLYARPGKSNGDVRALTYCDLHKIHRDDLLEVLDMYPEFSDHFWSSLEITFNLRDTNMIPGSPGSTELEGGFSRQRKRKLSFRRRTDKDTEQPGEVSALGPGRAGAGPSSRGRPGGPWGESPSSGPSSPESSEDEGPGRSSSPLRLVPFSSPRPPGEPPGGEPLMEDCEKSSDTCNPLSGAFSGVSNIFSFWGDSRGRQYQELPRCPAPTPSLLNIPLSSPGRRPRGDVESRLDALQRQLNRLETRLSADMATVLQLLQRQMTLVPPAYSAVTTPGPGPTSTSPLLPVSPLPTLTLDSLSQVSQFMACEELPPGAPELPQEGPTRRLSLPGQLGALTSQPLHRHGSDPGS
Cl transport mod = KCC2 (human) Cl- transport modulation; Q9H2X9; B-score of Tl+ flux slope (higher = more flux/activation; lower = inhibition) at 10 µM; actives 2.2% (n = 190,000); KCC2 cells, thallium flux FluoZin-2 fluorescence;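 active = thallium flux slope and its plate-corrected score both differing from the plate sample mean at a set confidence after two filtering rounds, in either direction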;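 also: slope of fluorescence scaled to starting intensity during 10 to 20 s after thallium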
An asterisk follows results filed as active. This is a sample that favours compounds with a hit; in the whole collection about 4.1% have one here.

What do the screens show for `COc1ccc(NC(=O)c2cc(-c3cccs3)on2)c(OC)c1`?
KCNK3 block: inactive; KCNQ1 act: inactive; KCNQ1 block: inactive; KCNK9 inh: inactive; hERG rescue: -9

Results for Cc1csc(C(=O)O)c1NC(=O)c1cccc([N+](=O)[O-])c1 ?
KCNK3 block: inactive; KCNQ1 act: inactive; KCNQ1 block: inactive; KCNK9 inh: inactive; hERG rescue: -4; Cl transport mod: 0.75

What do the screens show for `CC(NC(=O)CNC(=O)c1ccccc1Br)c1cccs1` (stereo not given)?
KCNK3 block: inactive

What do the screens show for `CN(C)CC/C=C1/c2cc(F)ccc2CSc2ccc(F)cc21`?
KCNK3 block: inactive; KCNQ1 act: inactive; KCNQ1 block: inactive; KCNK9 inh: inactive; hERG rescue: -11; Cl transport mod: 0.5

Results for CCCc1cc(-c2[nH]ncc2-c2ccc3c(c2)OCCCO3)c(O)cc1O ?
KCNK3 block: inactive; KCNQ1 act: inactive; KCNQ1 block: 6*; KCNK9 inh: inactive; hERG rescue: -28; Cl transport mod: -0.47

How did Cc1c(NC(=S)NC(=O)c2ccco2)cccc1-c1nc2ncccc2o1 do in these assays?
KCNK3 block: inactive; KCNQ1 act: inactive; KCNQ1 block: inactive; KCNK9 inh: inactive; hERG rescue: -5; Cl transport mod: 13*

How did Cc1nc2ccccc2n1Cc1ccc(Br)cc1 do in these assays?
KCNK3 block: inactive; KCNQ1 act: inactive; KCNQ1 block: 6*; KCNK9 inh: inactive; hERG rescue: -14

What do the screens show for `CC(C)CN(C(=O)COC(=O)c1cccc2ccccc12)c1c(N)n(Cc2ccccc2)c(=O)[nH]c1=O`?
KCNK3 block: inactive; KCNQ1 act: inactive; KCNQ1 block: inactive; KCNK9 inh: inactive; hERG rescue: -13

How did COCCn1c(=S)[nH]c2sc3c(c2c1=O)CCC(C)C3 (stereo not given) do in these assays?
KCNK3 block: inactive; KCNQ1 act: 60*; KCNQ1 block: inactive; KCNK9 inh: inactive; hERG rescue: 27*

What do the screens show for `CCCn1c(CN2CCN(C(=O)c3ccco3)CC2)nc2cc(S(=O)(=O)N(C)C)ccc21`?
KCNK3 block: inactive

What do the screens show for `CC1=NN(c2nc(-c3ccc(C)cc3)cs2)C(=O)C1N=Nc1ccccc1O` (stereo not given)?
KCNK3 block: inactive; KCNQ1 act: inactive; KCNQ1 block: 6*; KCNK9 inh: inactive; hERG rescue: -13; Cl transport mod: -0.64

What do the screens show for `CCC(C)(c1ccc(C=O)s1)c1ccc(C=O)s1`?
KCNK3 block: inactive; KCNQ1 act: inactive; KCNQ1 block: inactive; KCNK9 inh: inactive; hERG rescue: 6.0*; Cl transport mod: -0.98

How did Cc1ccc(S(=O)(=O)Nc2ccccc2N=Cc2ccc([N+](=O)[O-])cc2[N+](=O)[O-])cc1 do in these assays?
KCNK3 block: inactive

How did CCOc1ccccc1OCCCC(=O)Nc1ccc(Cl)c(S(=O)(=O)N2CCOCC2)c1 do in these assays?
KCNK3 block: inactive

What do the screens show for `O=C(Nc1cc(Oc2ccccc2)cc([N+](=O)[O-])c1)C12CC3CC(C1)CC(n1cnc(Cl)n1)(C3)C2`?
KCNK3 block: inactive; KCNQ1 act: inactive; KCNQ1 block: 12*; KCNK9 inh: inactive; hERG rescue: -24; Cl transport mod: 0.99

How did O=C(CNC(=S)NC(=O)c1cccs1)c1ccccc1 do in these assays?
KCNK3 block: inactive; KCNQ1 act: inactive; KCNQ1 block: inactive; KCNK9 inh: inactive; hERG rescue: -8; Cl transport mod: 11*

Results for CC(C)CC(=O)Nc1cc([N+](=O)[O-])ccc1Cl ?
KCNK3 block: inactive; KCNQ1 act: inactive; KCNQ1 block: inactive; KCNK9 inh: inactive; hERG rescue: -6; Cl transport mod: 0.086

What do the screens show for `COc1ccccc1NC(=O)c1ccc2[nH]c(C)c(C)c2c1`?
KCNK3 block: inactive; KCNQ1 act: inactive; KCNQ1 block: inactive; KCNK9 inh: inactive; hERG rescue: -2

Results for CCc1ccc2c(CN3CCN(Cc4ccccc4)CC3)cc(=O)oc2c1 ?
KCNK3 block: inactive; KCNQ1 act: inactive; KCNQ1 block: inactive; KCNK9 inh: inactive; hERG rescue: -18

Assay outcomes from PubChem BioAssay.
